Test results taken from ChEMBL document CHEMBL1158120, “Cytotoxic oxygenated triterpenoid saponins from Symplocos chinensis” (J Nat Prod, 2006).

How the values were obtained:
Assay type in all cases: functional, cell-based
HCT-8 = assay: Cytotoxicity against human HCT8 cells by MTT assay
In short: (§1)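 MTT read-out of tumour-cell viability. IC50 values in µM are reported as means of three independent experiments.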

Bel-7402 = assay: Cytotoxicity against human Bel-7402 cells by MTT assay; in short: as §1
BGC-823 = assay: Cytotoxicity against human BGC-823 cells by MTT assay; in short: as §1
A549 = assay: Cytotoxicity against human A549 cells by MTT assay; in short: as §1
A2780 = assay: Cytotoxicity against human A2780 cells by MTT assay; in short: as §1

| Structure (SMILES) | IC50 (HCT-8) [µM] | IC50 (Bel-7402) [µM] | IC50 (BGC-823) [µM] | IC50 (A549) [µM] | IC50 (A2780) [µM] |
| --- | --- | --- | --- | --- | --- |
| CCCCOC(=O)[C@H]1O[C@@H](O[C@H]2CC[C@]3(C)[C@H]4CC=C5[C@@H]6CC(C)(C)[C@@H](OC(=O)/C=C/c7ccccc7)[C@H](OC(=O)C(C)CC)[C@]6(CO)[C@H](O)[C@H](O)[C@@]5(C)[C@]4(C)CC[C@H]3C2(C)C)[C@H](O[C@@H]2O[C@H](CO)[C@@H](O)[C@H](O)[C@H]2O)[C@@H](O)[C@@H]1O[C@@H]1O[C@@H](CO)[C@H](O)[C@H]1O (stereo not given in full) [SYMPLOCOSOSIDE E] | > 10 | 1.7 | > 10 | > 10 | 1.7 |
| CC(C)=CCC/C(C)=C\C(=O)O[C@H]1[C@H](OC(=O)C(C)C)[C@]2(CO)[C@H](O)[C@H](O)[C@]3(C)C(=CC[C@@H]4[C@@]5(C)CC[C@H](O)C(C)(C)[C@@H]5CC[C@]43C)[C@@H]2CC1(C)C | > 10 | > 10 | > 10 | > 10 | > 10 |
| CC1(C)C[C@H]2C3=CC[C@@H]4[C@@]5(C)CC[C@H](O)C(C)(C)[C@@H]5CC[C@@]4(C)[C@]3(C)[C@@H](O)[C@@H](O)[C@@]2(CO)[C@@H](O)[C@@H]1O [R1-barrigenol] | > 10 | > 10 | > 10 | > 10 | > 10 |
| CCCCOC(=O)[C@H]1O[C@@H](O[C@H]2CC[C@]3(C)[C@H]4CC=C5[C@@H]6CC(C)(C)C[C@H](OC(=O)/C=C(/C)CCC=C(C)C)[C@]6(CO)[C@H](O)[C@H](O)[C@@]5(C)[C@]4(C)CC[C@H]3C2(C)C)[C@H](O[C@@H]2O[C@H](CO)[C@@H](O)[C@H](O)[C@H]2O)[C@@H](O)[C@@H]1O[C@@H]1O[C@@H](CO)[C@H](O)[C@H]1O [SYMPLOCOSOSIDE F] | 4 | > 10 | > 10 | > 10 | > 10 |
| CCC(C)C(=O)O[C@H]1[C@H](OC(=O)/C=C(/C)CCC=C(C)C)C(C)(C)C[C@H]2C3=CC[C@@H]4[C@@]5(C)CC[C@H](O[C@@H]6O[C@H](C(=O)O)[C@@H](O[C@@H]7O[C@@H](CO)[C@H](O)[C@H]7O)[C@H](OC(C)=O)[C@H]6O[C@@H]6O[C@H](CO)[C@@H](O)[C@H](O)[C@H]6O)C(C)(C)[C@@H]5CC[C@@]4(C)[C@]3(C)[C@@H](O)[C@@H](O)[C@]21CO (stereo not given in full) [SYMPLOCOSOSIDE G] | 2 | 1.8 | 1.9 | 2.1 | 1.4 |
| CCCCOC(=O)[C@H]1O[C@@H](O[C@H]2CC[C@]3(C)[C@H]4CC=C5[C@@H]6CC(C)(C)[C@@H](OC(=O)/C=C(/C)CCC=C(C)C)[C@H](OC(=O)C(C)CC)[C@]6(CO)[C@H](O)[C@H](O)[C@@]5(C)[C@]4(C)CC[C@H]3C2(C)C)[C@H](O[C@@H]2O[C@H](CO)[C@@H](O)[C@H](O)[C@H]2O)[C@@H](O)[C@@H]1O[C@@H]1O[C@@H](CO)[C@H](O)[C@H]1O (stereo not given in full) [SYMPLOCOSOSIDE C] | 2.9 | 1.5 | 4.3 | > 10 | 1.3 |
| CC1(C)C[C@H](O)[C@]2(CO)[C@H](O)[C@H](O)[C@]3(C)C(=CC[C@@H]4[C@@]5(C)CC[C@H](O)C(C)(C)[C@@H]5CC[C@]43C)[C@@H]2C1 | > 10 | > 10 | > 10 | > 10 | > 10 |
| CCOC(=O)[C@H]1O[C@@H](O[C@H]2CC[C@]3(C)[C@H]4CC=C5[C@@H]6CC(C)(C)[C@@H](OC(=O)/C=C(/C)CCC=C(C)C)[C@H](OC(=O)C(C)CC)[C@]6(CO)[C@H](O)[C@H](O)[C@@]5(C)[C@]4(C)CC[C@H]3C2(C)C)[C@H](O[C@@H]2O[C@H](CO)[C@@H](O)[C@H](O)[C@H]2O)[C@@H](O)[C@@H]1O[C@@H]1O[C@@H](CO)[C@H](O)[C@H]1O (stereo not given in full) [SYMPLOCOSOSIDE Q] | > 10 | > 10 | > 10 | > 10 | 5.5 |
| CCC(C)C(=O)O[C@H]1[C@H](OC(=O)c2ccccc2)C(C)(C)C[C@H]2C3=CC[C@@H]4[C@@]5(C)CC[C@H](O[C@@H]6O[C@H](C(=O)O)[C@@H](O[C@@H]7O[C@@H](CO)[C@H](O)[C@H]7O)[C@H](OC(C)=O)[C@H]6O[C@@H]6O[C@H](CO)[C@@H](O)[C@H](O)[C@H]6O)C(C)(C)[C@@H]5CC[C@@]4(C)[C@]3(C)[C@@H](O)[C@@H](O)[C@]21CO (stereo not given in full) [SYMPLOCOSOSIDE P] | > 10 | > 10 | > 10 | > 10 | 3.3 |
| CCC(C)C(=O)O[C@H]1[C@H](OC(=O)/C=C/c2ccccc2)C(C)(C)C[C@H]2C3=CC[C@@H]4[C@@]5(C)CC[C@H](O[C@@H]6O[C@H](CO)[C@@H](O[C@@H]7O[C@@H](CO)[C@H](O)[C@H]7O)[C@H](O)[C@H]6O[C@@H]6O[C@H](CO)[C@@H](O)[C@H](O)[C@H]6O)C(C)(C)[C@@H]5CC[C@@]4(C)[C@]3(C)[C@@H](O)[C@@H](O)[C@]21CO (stereo not given in full) [SYMPLOCOSOSIDE X] | 1.7 | 1.8 | > 10 | 2.1 | 1.6 |
| CCC(C)C(=O)O[C@H]1[C@H](OC(=O)/C=C/c2ccccc2)C(C)(C)C[C@H]2C3=CC[C@@H]4[C@@]5(C)CC[C@H](O[C@@H]6O[C@H](C(=O)O)[C@@H](O)[C@H](O)[C@H]6O[C@@H]6O[C@H](CO)[C@@H](O)[C@H](O)[C@H]6O)C(C)(C)[C@@H]5CC[C@@]4(C)[C@]3(C)[C@@H](O)[C@@H](O)[C@]21CO (stereo not given in full) [SYMPLOCOSOSIDE N] | 1.8 | 1.7 | > 10 | > 10 | 3.2 |
